The list is not random: actives were taken first. Their share in the collection is about 6.4%.
Tb MetRS inh – blocks T. brucei methionyl-tRNA synthetase activity; purified T. brucei MetRS, ATP depletion, Kinase-Glo luminescence; inhibition, % at 11.9 µM; hit rate 0.4% among 360,000;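 active means inhibition above a per-plate cutoff of the control wells' mean inhibition plus 3 SD, cut at about 5.5% in these data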;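 further: 0% = DMSO wells median and 100% = median of wells with control inhibitor compound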
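Material: parasite MetRS enzyme / Replication: singlicate, one well per compound / Signal: luminescence of leftover ATP / Schedule: 2 h aminoacylation at 25 °C after 15 min preincubation / Medium: HEPES-MgCl2-KCl buffer plus DTT, spermine, BSA, pyrophosphatase / Doses: 11.9 µM single point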
MPTP block – permeability transition pore inhibition; inhibition, % at 10 µM; isolated mouse mitochondria, Ca2+ swelling absorbance, 30 min; AID 602449; hit rate 1.4% among 360,000;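 active means inhibition of 50% or more, scaled per plate between neutral and stimulator controls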;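 further: 0% = DMSO wells given calcium and 100% = 1 mM EGTA wells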
WT yeast gro inh – growth inhibition of WT yeast, mitochondrial fusion screen; mitochondrial fusion phenotypic screen, WT strain; inhibition, % at 10 µM; hit rate 2.1% among 190,000; in the data active means inhibition above about 58%; tested in S. cerevisiae
EBV gp42 inh – inhibitors of Epstein-Barr virus glycoprotein 42; Q1HVG2; Fluorescence polarization binding assay, mP read-out; inhibition, % (tested at 21.74 µM); hit rate 0.42% among 220,000; in the data active means inhibition above about 50%
Target sequence (Q1HVG2 whole entry, looked up): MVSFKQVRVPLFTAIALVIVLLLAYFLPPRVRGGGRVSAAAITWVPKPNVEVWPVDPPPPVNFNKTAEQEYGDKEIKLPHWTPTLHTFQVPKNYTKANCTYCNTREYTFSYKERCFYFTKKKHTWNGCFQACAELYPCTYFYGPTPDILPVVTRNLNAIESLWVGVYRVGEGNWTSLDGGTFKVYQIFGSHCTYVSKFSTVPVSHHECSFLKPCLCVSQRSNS
CHOP inh – CHOP inhibition in unfolded protein response; inhibition, % at 10 µM; CHO-K1 CHOP-promoter luciferase, tunicamycin-induced, 15-18 h; AID 2732; hit rate 3.8% among 220,000;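 active means compounds that reduced the stress-induced luciferase reporter signal by more than about 70% of percent inhibition, limit read from the data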;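 further: 0% = tunicamycin plus vehicle and 100% = wells without tunicamycin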
NR3A LBD binder – modulates the human NR3A ligand-binding domain. NR3A LBD differential scanning fluorimetry, Tm shift; 0% = protein alone, 100% = glycine-bound protein. hit rate 2.5% among 340,000. Tm shift relative to glycine control, % at 25 µM;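 active means melting temperature shift of at least 10% of the positive control shift, at one fixed dose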
The depositor's hits bear a star; . = not tested or not shown.

SMILES	Tb MetRS inh	MPTP block	WT yeast gro inh	EBV gp42 inh	CHOP inh	NR3A LBD binder
Cc1ccc(/C=C/C(=O)C2C(=O)c3ccccc3C2=O)cc1	0.0	-1.9	8.6	-10.3	95.2*	-4.1
Cc1c(-c2cccs2)[n+](=O)c2c(n1[O-])CCCCC2	-0.3	1.2	58.0*	-21.8	-10.9	1.1
COc1cc(/C=C/CNC[C@H]2O[C@@H](n3cc(C)c(=O)[nH]c3=O)C[C@@H]2O)ccc1O	-1.1	-1.2	.	.	.	.
O=C(C[n+]1cc(Br)cc2ccccc21)c1ccc(Br)cc1	-0.3	0.9	.	.	.	0.0
Cc1noc(C)c1C(=O)OCC(=O)Nc1ccccc1Oc1ccccc1	-0.3	-6.3	59.0*	-19.4	37.0	-0.2
Cc1nn2c3c(cnc2c1-c1ccccc1)C(=O)CC(c1ccccc1)C3 (stereo not given)	-0.4	0.3	19.2	8.1	48.7	0.0
Cn1c(=O)c(Nc2ccc(Cl)cc2)c2c3c(cccc31)C(=O)c1ccccc1-2	.	.	18.8	176.4*	43.2	-3.4
O=C1Nc2ccc(NS(=O)(=O)c3cccs3)c3cccc1c23	0.1	-5.3	-12.7	-16.4	-49.6	0.7
Oc1ccccc1Nc1nc(NCc2ccco2)c2ccccc2n1	1.0	27.1	.	29.7	18.1	24.0*
O=C(CCc1ccccc1)N=C1SC2CS(=O)(=O)CC2N1c1ccc(F)cc1 (stereo not given)	-0.1	-1.0	.	.	.	-1.5
CCC1CCCCN1C(=O)CSc1nc2c(cnn2-c2ccc(C)cc2)c(=O)[nH]1 (stereo not given)	0.2	0.0	11.7	0.6	53.5	16.1*
C/C(=N\NC(=O)CNc1cccc(C(F)(F)F)c1)c1ccc(Br)cc1	3.0	0.1	-3.7	-11.0	94.1*	18.0*
COc1ccc(N2C(=O)CSC23C(=O)N2c4c(cccc43)C(C)=CC2(C)C)cc1 (stereo not given)	-0.8	0.3	40.1	2.0	74.6*	-2.5
C/C(=N\Nc1nc2ccccc2[nH]1)c1ccc2c(c1)OCCO2	2.6	-2.0	14.8	5.1	5.7	-1.7
CCCCN1C(C)=CC(=C2C(=O)c3ccccc3C2=O)C=C1C	-1.4	0.0	4.3	9.1	-16.1	1.2
COc1ccc(NS(=O)(=O)c2cc(NC(=O)Cc3c(F)cccc3Cl)ccc2OC)cc1	-0.2	-0.5	.	.	.	-4.9
[O-][n+]1c(/C=C/c2ccccc2)ccc2ccccc21	-0.2	0.0	.	.	.	18.7*
Cc1[nH]n(-c2ccccc2)c(=O)c1/C=N/NC(=O)c1ccc(O)cc1O	0.3	1.4	.	.	.	10.2*
C#CCOCCOCCOCCNc1nc(N2CCN(C(=O)CCCCCCCCCCNC(=O)Cn3cc(C[C@@H](C)O)nn3)CC2)nc(N2CCN(C(=O)CCCCCCCCCCNC(=O)[C@H](CCCCN)n3cc(C[C@@H](C)CC)nn3)CC2)n1	-0.1	-9.3	.	.	.	12.6*
O=C(N=Nc1c(O)[nH]c2ccccc12)c1cc(-c2cccs2)[nH]n1	0.0	0.6	.	49.2	-21.8	22.3*
Cn1cccc1-c1nc2ccc(NC(=O)c3ccccc3)cc2[nH]1	-0.5	1.1	-0.1	1.1	24.1	4.9
COc1ccc(OC)c(/C=C2\SC(=S)N(N3CCOCC3)C2=O)c1	0.0	2.7	.	-11.5	5.3	-0.7
CC[C@H](C)[C@H](NS(=O)(=O)c1ccc(C)cc1)C(=O)N1CCC(C(=O)N[C@H](C(=O)O)C(C)C)CC1	-1.9	-0.5	-6.4	-18.0	28.6	-1.0
CCOc1cccc(N)c1	-0.3	-3.2	.	.	.	1.6
CC(C)c1ccc(-n2cccc2/C=C2/C(=N)N3C=CSC3=NC2=O)cc1	-0.2	2.5	87.3*	-41.4	26.5	-5.7
SMILES	Tb MetRS inh	MPTP block	WT yeast gro inh	EBV gp42 inh	CHOP inh	NR3A LBD binder
CC(C)CC1NC(=O)N(CC(=O)Nc2ccc(-c3ccccc3)cc2)C1=O (stereo not given)	-0.5	0.0	.	.	.	13.1*
Clc1ccccc1C=NNc1ccccn1	-0.2	0.7	.	.	.	2.7
COc1ccc(C(C)=O)cc1CSc1nc2ccccc2c(=O)n1-c1ccccc1C	0.0	1.1	61.1*	-7.8	22.7	-0.6
COc1cccc(-n2c(N)c(C(=O)Nc3c(C)n(C)n(-c4ccccc4)c3=O)c3nc4ccccc4nc32)c1	-1.1	1.4	.	23.2	46.2	1.9
c1ccc2c(c1)Nc1ccncc1S2	0.2	2.2	.	-5.4	32.4	-4.4
COc1ccc(OC)c(S(=O)(=O)N2CCC(C(=O)N(C)Cc3ccccc3)CC2)c1	-0.8	0.1	.	-2.6	17.7	-2.5
Cc1ccc(C)c(N=Nc2nc3ccccc3n2C)c1	-1.4	0.1	82.4*	6.8	53.6	-2.5
C=CCNC(=S)NNc1nc(N2CCCC2)nc(N2CCCC2)n1	-0.8	0.5	.	.	.	0.4
CN(C)c1ccc(NC(=S)c2ccc3ccccc3n2)cc1	0.2	-0.5	.	.	.	-8.2
CC[N+](C)(C)CC/C=C1/c2ccccc2Sc2ccc(Cl)cc21	-0.4	2.0	.	34.6	7.2	0.9
Cc1ccc(CSc2ccc(-c3ccc4c(c3)OCO4)nn2)cc1	-0.6	-0.7	8.7	-4.2	34.0	0.9
O=C(CC1(O)CCCCC1)OC1CCCC1	-0.2	-0.7	.	.	.	-0.8
CC(C)(C)C1CCC(=NNS(=O)(=O)c2ccc(Br)cc2)CC1 (stereo not given)	-0.1	6.3	-0.8	1.3	91.7*	-9.0
CCOC(=O)c1cnc2c(-c3ccccc3)c(C)nn2c1N	-1.3	1.4	-4.3	-13.3	32.1	-1.3
Cc1ccc(S(=O)(=O)NCc2c(-c3ccccc3)c3cc(Cl)ccc3[nH]c2=O)cc1	-0.1	6.9	1.1	-14.9	103.3*	4.8
CCOc1ccc(-c2c(C(=O)N/N=C/c3c[nH]c4ccccc34)nnn2-c2nonc2N)cc1	0.5	0.9	.	.	.	32.4*
COc1ccc(OC)c2c1sc(=NC(=O)C(C)C)n2C	-0.5	0.5	4.5	5.1	11.3	3.7
COCc1cc(N2CCOCC2)nc(SCc2ccc(Cl)cc2)n1	0.2	-1.1	25.3	-5.3	19.4	0.4
C=C(C)Cn1c(SCC)nc2ccccc2c1=O	0.1	3.6	-2.6	-9.1	56.6	1.6
COc1ccc(-c2onc(C)c2-c2cscn2)c(O)c1	-0.9	-2.1	-0.7	-5.5	32.7	0.4
COc1ccccc1NC(=O)c1ccccc1NC(=O)c1ccccn1	-0.2	-0.8	.	.	.	0.2
CC(=O)c1ccc(NC(=O)/C=C/c2ccc(C)cc2)cc1	-0.1	9.2	5.3	-11.7	19.5	20.5*
N#CCC(=O)Nc1ccc(C(=O)OCC(=O)NC(=O)Nc2ccc3c(c2)OCCO3)cc1	-0.2	0.2	.	.	.	3.0
O=C(COC(=O)c1ccco1)c1ccc2ccccc2c1	0.0	0.9	15.1	-4.5	15.4	10.2*

High-throughput results deposited in PubChem BioAssay by several laboratories.
